From the RNAGym collection of RNA variant scans (doi:10.1126/science.aae0568)
Variants at the floor of the assay were thinned out.

B1: tRNA (parent)
chain: GUUCCGUUGGCGUAAUGGUAACGCGUCUCCCUCCUAAGGAGAAGACUGCGGGUUCGAGUCCCGUACGGAACG

Variants of: B1
Test: yeast fitness relative to wild type (ratio to wild type); higher = fitter; tRNA-Arg(CCU), competitive growth, 37 C, YPD
Summary of the method: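 For this measurement, the tRNA-Arg(CCU) gene was varied by chemical synthesis at a 3% per-site mutation rate across 69 sites, and each variant was placed at the native genomic locus in Saccharomyces cerevisiae. The pooled strains went through a 24-hour competition in YPD at 37°C in six parallel replicates, with amplicons from start and end populations read by 100-nucleotide paired-end sequencing. Darwinian fitness relative to wild type followed from the change in each genotype's frequency. Genotypes needed ≥ 100 starting reads, and estimates < 0.5 were set to 0.5.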

Variant	yeast fitness
C29A A43U A57C	0.642
C29A C30U C62G U64A	0.553
C29A A37G G58A	≤ 0.5
U28G U64G	0.628
C29A C30A G58A	≤ 0.5
C29A C49U C62U	0.562
C29A C30U U64C	≤ 0.5
U28A G41A	0.697
U28G U32A G38C	0.653
C29A A43U	0.585
C29A A43G	0.645
U28A G48A G58C C66G	≤ 0.5
U28G G50U C60G	≤ 0.5
C29A C30A G50A A70C	≤ 0.5
U28C U64A	0.622
U28C G48C U53C	0.553
C29A A57U A65C	0.584
U28G G48A C49G G50U	0.611
U28G U32A G38C A43G	0.551
C29A C30G G50C	≤ 0.5
C29A A69G	0.6
U28G U32C C49G G52C	≤ 0.5
U28A G58A	0.913
U28A G58C	0.798

Variant	yeast fitness
U28A G52A A57U C60U A65G G68A	0.59
U28C A36G	0.989
U28C A43C G44C C61A	0.548
U28C C31G	0.907
U28C C31A	0.784
C29A C30G G50C A65G	≤ 0.5
U28C U59C G67A	0.532
C29A C33U U47A	≤ 0.5
C29A A36C C55U C61A	≤ 0.5
U28C A40G A70C	0.576
U28A G44C	0.813
U28C C29U A45C	0.545
U28A U47G	0.535
U28A U47C	0.858
U28C C29G C33A G68C	≤ 0.5
C29A C30U C49U	≤ 0.5
U28G G67A	0.69
C29A C61U	0.647
C29A C61G	≤ 0.5
U28C G39U C49A C55U	≤ 0.5
U28G A37G	0.586
U28C A43C G44C	≤ 0.5
U28G G41C	0.551
C29A A40U A45C C49A A57G	0.574

Variant	yeast fitness
U28C G52C U64A	≤ 0.5
C29A C55G A65G	0.57
U28C G56A	0.933
U28G A43G G44A	≤ 0.5
U28G A37C C55U	≤ 0.5
U28G C31G U59A C61G	≤ 0.5
U28C A37C	0.786
U28C A37G	0.724
C29A C30U U47C U64C	≤ 0.5
U28C A37C A40U G63A A70C	≤ 0.5
U28A U35C	0.753
C29A C33U C62A A69C	≤ 0.5
U28C C34G A40G A43G C46G C55U C66U	≤ 0.5
U28A G56A	0.796
U28A C34U G52A	≤ 0.5
U28G C34G A36G G44C C61G	≤ 0.5
C29A C55A	≤ 0.5
C29A C55U	0.603
U28A G38C	0.541
U28A G38A	0.772
U28C A42C U54G	≤ 0.5
C29A A57U C62U	≤ 0.5
C29A A42G A45U G50A C60A	≤ 0.5
U28A C34U A45U C62A	≤ 0.5

Variant	yeast fitness
U28G C29G	0.608
U28G C29A	≤ 0.5
U28G C34G G44C C61G	0.558
U28C G51A U59A A65C	≤ 0.5
U28G C31U C66U	≤ 0.5
C29A C33G C61U	0.619
U28C C46U G51C A70C	≤ 0.5
U28C C30G	0.667
U28C C30U	0.767
U28C A45U A70U	0.773
U28A C49U U54G	≤ 0.5
C29A C34G A57C	≤ 0.5
C29A C61G G67C G68A	≤ 0.5
U28C C30G C49G	≤ 0.5
U28G U35G A45U	≤ 0.5
U28G C31U	0.544
U28G C31G	0.629
C29A A36U C61U G67A G68U	≤ 0.5
U28C U47C G58A	1.07
U28G G41C G56A	0.562
U28A G44A G50A A57G G68C	≤ 0.5
C29A A45U U59C	0.721
C29A A36G A45C G56A	≤ 0.5
U28C C29G C49U	≤ 0.5

Variant	yeast fitness
U28C C61G G67A	≤ 0.5
U28A C34U U47C C60U	≤ 0.5
U28G C62U	0.737
U28G A36G A45G	0.718
U28C C34A C49G G51C	≤ 0.5
U28C A70G	0.92
U28A G39C	0.552
U28A U32G A65U	≤ 0.5
U28C C66U	0.907
U28C C66G	0.72
C29A C30A G58C C62U	0.565
C29A C46U A57G	≤ 0.5
U28C C61G G68C	≤ 0.5
C29A C46A A70G	≤ 0.5
U28C C30U A45C G58A G67U	≤ 0.5
U28C C55A C61U G68A A70G	≤ 0.5
U28C C33A C49U C55G	≤ 0.5
C29A C33A G51C C61U	≤ 0.5
U28G A37C C55U A65U	≤ 0.5
U28A C61G C62G	0.533
C29A A37G A57G G67C A69U	≤ 0.5
C29A C60A C66G	≤ 0.5
U28C C30U C49U	≤ 0.5
C29A A42G A70U	0.582

Variant	yeast fitness
U28A G52A U54A	≤ 0.5
C29A C49G	0.623
U28A C46A C60U C66U	≤ 0.5
U28A G52A	0.705
U28A G58C G68C	≤ 0.5
U28G G51C U64A C66U	≤ 0.5
U28C C62G	0.724
U28C C62U	1.02
U28G G52A	0.681
U28C C29A C31G C55A G58A	≤ 0.5
U28C C33G G38A A57G	≤ 0.5
U28G C34A	0.568
U28G G38A A40G G56A C62U	≤ 0.5
U28G A36G C66U	0.582
U28A C49A	0.644
U28A C49U	0.804
U28A C49G	0.818
U28G A40U A69C	0.629
U28C A45G	0.948
U28G A36C G38C C49U	≤ 0.5
U28C U32C	0.935
U28C U32A	0.754
U28A C61A	0.612
U28C C30A C49U	≤ 0.5

Variant	yeast fitness
U28C G51A C55U C66G	0.553
U28A C49U U54G C62U	≤ 0.5
U28C U47C U59A C66A	≤ 0.5
U28C A69U	0.893
U28A G68C	0.707
U28A G68U	0.762
U28A G39A C46A A57C	≤ 0.5
U28G G51C U64A C66U A69C	0.583
U28C G38A A40C A45G G48A U59A C62U	0.542
U28A G48A C60G	≤ 0.5
U28C G51A	0.773
C29A C33G U35C C66U	≤ 0.5
U28G C33G A45C	0.607
U28G A40U G56A	1.02
C29A C30U A36U A70C	≤ 0.5
U28G C31U G68A	≤ 0.5
U28C G48A C61G	0.548
U28G A57U A70U	0.721
U28C G48A	0.866
C29A A37C A42C G50A	≤ 0.5
U28C C33U G41A G52C	≤ 0.5
U28C A57U	0.823
C29A C31G C60A	0.656
